pIC50: −log10 of the molar value.
Assays:
[1] = Apical Caco-2 cell membrane permeability; format: ADME, cell-based; details: human
[2] = target: D(2) dopamine receptor (Homo sapiens) (UniProt P14416); assay: Percentage binding to dopamine D2 at 10 uM
[3] = target: cAMP-dependent protein kinase (PKA) (Homo sapiens) (UniProt P22694+P17612+P22612); assay: Inhibition of PKA at 10 uM; format: protein assay
[4] = target: Glycogen synthase kinase-3 beta (Homo sapiens) (UniProt P49841); assay: Inhibition of GSK3-beta at 10 uM
[5] = target: Glucocorticoid receptor (Homo sapiens) (UniProt P04150); assay: Percentage binding to glucocorticord receptor at 10 uM
[6] = target: D(4) dopamine receptor (Homo sapiens) (UniProt P21917); assay: Percentage binding to dopamine D4 at 10 uM
[7] = Apical cell permeability in parental MDCK cells
[8] = target: Mitogen-activated protein kinase 12 (Homo sapiens) (UniProt P53778); assay: Inhibition of SAPK3 at 10 uM
[9] = target: Kappa-type opioid receptor (Homo sapiens) (UniProt P41145); assay: Percentage binding to opioid kappa at 10 uM
[10] = target: Cyclin-dependent kinase 2 (Homo sapiens) (UniProt P24941); assay: Inhibition of CDK2 at 10 uM
[11] = target: cGMP-specific 3',5'-cyclic phosphodiesterase (Homo sapiens, UniProt O76074); assay: Inhibitory activity against PDE5 by scintillation proximity assay
In short: (§1)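 Scintillation proximity assay for phosphodiesterase inhibition. Enzyme is used at a concentration within the linear range, and its KM was measured. Final substrate concentration is 1 µM, below one-third of KM, so IC50 approximates Ki. Results are means of n experiments with standard deviation.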

[12] = target: Mitogen-activated protein kinase 13 (Homo sapiens) (UniProt O15264); assay: Inhibition of SAPK4 at 10 uM
[13] = target: Cyclooxygenase (Homo sapiens) (UniProt P35354+P23219); assay: Inhibition of COX at 10 uM; format: protein assay
[14] = target: Sodium-dependent serotonin transporter (Homo sapiens) (UniProt P31645); assay: Activity against serotonin uptake at 10 uM
[15] = target: Serine/threonine-protein kinase Sgk1 (Homo sapiens) (UniProt O00141); assay: Inhibition of SGK at 10 uM
[16] = target: 5-hydroxytryptamine receptor 4 (Homo sapiens) (UniProt Q13639); assay: Percentage binding to serotonin 5HT4 at 10 uM
[17] = target: Thyroid hormone receptor (Homo sapiens) (UniProt P10827+P10828); assay: Percentage binding to thyroid hormone receptor at 10 uM; format: protein-complex assay
[18] = target: High affinity cAMP-specific and IBMX-insensitive 3',5'-cyclic phosphodiesterase 8B (Homo sapiens, UniProt O95263); assay: Inhibitory activity against PDE8B by scintillation proximity assay; in short: as §1
[19] = target: Serine/threonine-protein kinase Chk1 (Homo sapiens) (UniProt O14757); assay: Inhibition of CHK1 at 10 uM
[20] = target: Muscarinic acetylcholine receptor M2 (Homo sapiens) (UniProt P08172); assay: Percentage binding to muscarinic M2 at 10 uM
[21] = target: Glutamate receptor ionotropic AMPA (Homo sapiens) (UniProt P48058+P42263+P42262+P42261); assay: Percentage binding to AMPA at 10 uM; format: protein-complex assay
[22] = target: Rho-associated protein kinase 2 (Homo sapiens) (UniProt O75116); assay: Inhibition of ROCK2 at 10 uM
[23] = target: Serotonin 3 (5-HT3) receptor (Homo sapiens) (UniProt P46098+A5X5Y0+O95264+Q70Z44+Q8WXA8); assay: Percentage binding to serotonin 5HT3 at 10 uM; format: protein-complex assay
[24] = target: B1 bradykinin receptor (Homo sapiens) (UniProt P46663); assay: Percentage binding to bradykinin B1 at 10 uM
[25] = target: Glutamate [NMDA] receptor (Homo sapiens) (UniProt Q05586+Q12879+Q13224+O15399+O60391+Q14957+Q8TCU5); assay: Percentage binding to NMDA at 10 uM; format: protein-complex assay
[26] = target: Beta-2 adrenergic receptor (Homo sapiens) (UniProt P07550); assay: Percentage binding to adrenergic beta-2 receptor at 10 uM
[27] = target: MAP kinase-activated protein kinase 2 (Homo sapiens) (UniProt P49137); assay: Inhibition of MAPKAPK2 at 10 uM
[28] = target: 3',5'-cyclic-AMP phosphodiesterase 4C (Homo sapiens, UniProt Q08493); assay: Inhibitory activity against PDE4C by scintillation proximity assay; in short: as §1
[29] = Activity against GABA uptake at 10 uM
In short: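 Single-concentration screen within a panel of 54 receptors and ion channels, measuring binding or interaction at each target.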

[30] = target: Mitogen-activated protein kinase 8 (Homo sapiens) (UniProt P45983); assay: Inhibition of JNK1a1 at 10 uM
[31] = target: Sodium-dependent noradrenaline transporter (Homo sapiens) (UniProt P23975); assay: Activity against norepinephrine uptake at 10 uM
[32] = target: D(1A) dopamine receptor (Homo sapiens) (UniProt P21728); assay: Percentage binding to dopamine D1 at 10 uM
[33] = Tmax in rat; format: ADME, organism-based; details: Sprague-Dawley, in vivo
[34] = target: 3',5'-cyclic-AMP phosphodiesterase 4A (Homo sapiens, UniProt P27815); assay: Inhibitory activity against PDE4A by scintillation proximity assay
In short: (§2)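 Phosphodiesterase inhibition run as a scintillation proximity assay, with enzyme at a concentration in the linear range. Final substrate was 1 µM, below one-third of the enzyme K_M, so that IC50 approximates Ki. Values are means of n experiments with standard deviation.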

Phosphodiesterase 1 = Phosphodiesterase 1 (Homo sapiens, UniProt P54750+Q01064+Q14123); assay: Inhibitory activity against PDE1 by scintillation proximity assay; format: protein assay; in short: as §2
Phosphodiesterase 3 = Phosphodiesterase 3 (Homo sapiens, UniProt Q14432+Q13370); assay: Inhibitory activity against PDE3 by scintillation proximity assay; format: protein assay; in short: as §2
[35] = target: Protein kinase C alpha type (Homo sapiens) (UniProt P17252); assay: Inhibition of PKCalpha at 10 uM
[36] = target: 5-hydroxytryptamine receptor 2A (Homo sapiens) (UniProt P28223); assay: Percentage binding to serotonin 5HT2A at 10 uM
[37] = target: Vasopressin V2 receptor (Homo sapiens) (UniProt P30518); assay: Percentage binding to vasopressin V2 at 10 uM
[38] = Oral bioavailability in rat; format: ADME, organism-based; details: Sprague-Dawley, in vivo
In short: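 Sprague–Dawley rats were dosed intravenously at 1 mg/kg in EtOH:PEG 400:H2O (1:4:5) and orally at 30 mg/kg in 0.5% methylcellulose. Plasma was sampled at 0.083, 0.25, 0.5, 1, 2, 4, 6 and 8 h after dosing and analysed.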

[39] = target: Phosphorylase kinase (Homo sapiens) (UniProt P15735+P46020+P46019+Q93100+Q16816); assay: Inhibition of PHK at 10 uM; format: protein-complex assay
[40] = Cmax in rat; format: ADME, organism-based; details: Sprague-Dawley, in vivo
In short: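 Sprague–Dawley rats were dosed intravenously at 1 mg/kg in EtOH:PEG 400:H2O (1:4:5) and orally at 30 mg/kg in 0.5% methylcellulose.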

Rho-associated protein kinase 2 (Homo sapiens), sequence (O75116 whole entry, looked up): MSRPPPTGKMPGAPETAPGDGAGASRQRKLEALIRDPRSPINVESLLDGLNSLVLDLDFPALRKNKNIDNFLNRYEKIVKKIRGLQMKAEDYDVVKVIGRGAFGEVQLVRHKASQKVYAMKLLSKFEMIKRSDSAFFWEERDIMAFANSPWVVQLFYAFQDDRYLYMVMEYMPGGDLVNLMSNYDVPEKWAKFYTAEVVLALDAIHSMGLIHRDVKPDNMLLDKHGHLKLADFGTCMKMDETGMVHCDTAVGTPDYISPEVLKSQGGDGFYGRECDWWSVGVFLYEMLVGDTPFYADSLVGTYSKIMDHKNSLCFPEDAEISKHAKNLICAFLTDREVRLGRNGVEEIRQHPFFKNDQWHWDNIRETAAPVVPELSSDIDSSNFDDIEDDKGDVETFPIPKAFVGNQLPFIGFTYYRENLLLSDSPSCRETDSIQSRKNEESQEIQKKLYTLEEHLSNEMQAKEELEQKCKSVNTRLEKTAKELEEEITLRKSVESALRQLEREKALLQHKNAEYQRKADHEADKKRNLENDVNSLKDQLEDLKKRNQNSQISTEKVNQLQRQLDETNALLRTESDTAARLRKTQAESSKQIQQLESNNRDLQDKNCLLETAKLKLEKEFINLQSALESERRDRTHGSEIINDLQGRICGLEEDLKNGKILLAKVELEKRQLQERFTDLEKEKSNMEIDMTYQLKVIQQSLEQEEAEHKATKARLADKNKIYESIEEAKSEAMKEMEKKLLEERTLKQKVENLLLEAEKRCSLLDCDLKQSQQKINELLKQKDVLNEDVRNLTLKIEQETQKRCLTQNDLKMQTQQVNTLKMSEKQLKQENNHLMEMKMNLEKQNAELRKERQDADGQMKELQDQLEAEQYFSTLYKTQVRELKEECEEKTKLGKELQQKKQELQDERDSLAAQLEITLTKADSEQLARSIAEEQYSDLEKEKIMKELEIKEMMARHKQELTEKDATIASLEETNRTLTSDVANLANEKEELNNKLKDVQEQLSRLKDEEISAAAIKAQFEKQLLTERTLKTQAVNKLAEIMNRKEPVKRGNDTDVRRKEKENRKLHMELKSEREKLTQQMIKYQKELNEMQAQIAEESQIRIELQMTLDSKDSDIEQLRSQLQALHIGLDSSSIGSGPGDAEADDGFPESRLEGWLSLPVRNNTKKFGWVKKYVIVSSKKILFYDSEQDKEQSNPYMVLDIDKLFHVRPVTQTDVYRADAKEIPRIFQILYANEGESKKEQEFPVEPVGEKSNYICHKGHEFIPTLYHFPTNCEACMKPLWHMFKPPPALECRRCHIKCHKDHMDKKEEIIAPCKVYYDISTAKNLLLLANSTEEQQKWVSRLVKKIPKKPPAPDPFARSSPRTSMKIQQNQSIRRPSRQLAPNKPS
5-hydroxytryptamine receptor 2A (Homo sapiens), sequence (P28223 whole entry): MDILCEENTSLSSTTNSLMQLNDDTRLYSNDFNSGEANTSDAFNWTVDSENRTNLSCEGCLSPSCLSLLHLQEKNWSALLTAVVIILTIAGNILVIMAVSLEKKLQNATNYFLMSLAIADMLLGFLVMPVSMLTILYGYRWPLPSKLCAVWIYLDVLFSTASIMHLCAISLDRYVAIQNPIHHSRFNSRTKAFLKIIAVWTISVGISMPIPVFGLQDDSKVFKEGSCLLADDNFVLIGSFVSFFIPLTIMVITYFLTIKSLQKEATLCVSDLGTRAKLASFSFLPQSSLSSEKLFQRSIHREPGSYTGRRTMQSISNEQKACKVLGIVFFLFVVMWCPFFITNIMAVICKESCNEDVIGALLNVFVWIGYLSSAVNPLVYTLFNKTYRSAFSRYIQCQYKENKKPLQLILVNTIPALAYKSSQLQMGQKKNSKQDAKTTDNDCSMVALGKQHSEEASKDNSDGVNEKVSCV
Kappa-type opioid receptor (Homo sapiens), sequence (P41145 whole entry): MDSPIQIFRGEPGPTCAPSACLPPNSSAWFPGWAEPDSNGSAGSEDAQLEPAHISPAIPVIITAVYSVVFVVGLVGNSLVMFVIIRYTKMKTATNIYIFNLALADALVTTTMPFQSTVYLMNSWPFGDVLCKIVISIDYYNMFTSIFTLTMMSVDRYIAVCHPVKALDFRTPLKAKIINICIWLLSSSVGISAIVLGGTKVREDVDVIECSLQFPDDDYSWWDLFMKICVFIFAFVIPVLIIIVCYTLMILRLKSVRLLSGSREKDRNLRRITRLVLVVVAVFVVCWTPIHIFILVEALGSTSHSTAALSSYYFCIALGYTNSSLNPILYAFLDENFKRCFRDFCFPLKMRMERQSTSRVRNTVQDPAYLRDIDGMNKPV
Beta-2 adrenergic receptor (Homo sapiens), sequence (P07550 whole entry, looked up): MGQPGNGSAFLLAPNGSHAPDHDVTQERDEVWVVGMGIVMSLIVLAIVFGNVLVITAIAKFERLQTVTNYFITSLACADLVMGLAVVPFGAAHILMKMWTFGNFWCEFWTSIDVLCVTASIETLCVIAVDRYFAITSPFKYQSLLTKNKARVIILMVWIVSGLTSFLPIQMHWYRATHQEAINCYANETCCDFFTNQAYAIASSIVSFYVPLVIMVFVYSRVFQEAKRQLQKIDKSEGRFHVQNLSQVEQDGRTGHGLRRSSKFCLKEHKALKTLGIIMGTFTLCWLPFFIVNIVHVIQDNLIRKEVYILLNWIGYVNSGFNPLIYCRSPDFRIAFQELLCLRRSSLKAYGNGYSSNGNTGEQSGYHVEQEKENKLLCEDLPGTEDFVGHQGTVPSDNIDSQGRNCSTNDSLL
Glycogen synthase kinase-3 beta (Homo sapiens), sequence (P49841 whole entry, looked up): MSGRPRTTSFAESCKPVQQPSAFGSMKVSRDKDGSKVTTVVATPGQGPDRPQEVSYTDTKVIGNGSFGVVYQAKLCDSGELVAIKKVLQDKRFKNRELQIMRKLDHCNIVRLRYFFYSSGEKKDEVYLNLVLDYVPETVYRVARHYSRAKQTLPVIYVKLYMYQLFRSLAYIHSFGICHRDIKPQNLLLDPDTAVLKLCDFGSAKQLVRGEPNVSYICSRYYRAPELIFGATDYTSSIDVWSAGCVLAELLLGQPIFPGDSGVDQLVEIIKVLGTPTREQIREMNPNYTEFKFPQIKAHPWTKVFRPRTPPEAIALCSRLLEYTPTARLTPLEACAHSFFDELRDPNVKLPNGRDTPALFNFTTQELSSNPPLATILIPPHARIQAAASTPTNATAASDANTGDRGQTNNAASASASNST
3',5'-cyclic-AMP phosphodiesterase 4A, sequence (P27815 whole entry): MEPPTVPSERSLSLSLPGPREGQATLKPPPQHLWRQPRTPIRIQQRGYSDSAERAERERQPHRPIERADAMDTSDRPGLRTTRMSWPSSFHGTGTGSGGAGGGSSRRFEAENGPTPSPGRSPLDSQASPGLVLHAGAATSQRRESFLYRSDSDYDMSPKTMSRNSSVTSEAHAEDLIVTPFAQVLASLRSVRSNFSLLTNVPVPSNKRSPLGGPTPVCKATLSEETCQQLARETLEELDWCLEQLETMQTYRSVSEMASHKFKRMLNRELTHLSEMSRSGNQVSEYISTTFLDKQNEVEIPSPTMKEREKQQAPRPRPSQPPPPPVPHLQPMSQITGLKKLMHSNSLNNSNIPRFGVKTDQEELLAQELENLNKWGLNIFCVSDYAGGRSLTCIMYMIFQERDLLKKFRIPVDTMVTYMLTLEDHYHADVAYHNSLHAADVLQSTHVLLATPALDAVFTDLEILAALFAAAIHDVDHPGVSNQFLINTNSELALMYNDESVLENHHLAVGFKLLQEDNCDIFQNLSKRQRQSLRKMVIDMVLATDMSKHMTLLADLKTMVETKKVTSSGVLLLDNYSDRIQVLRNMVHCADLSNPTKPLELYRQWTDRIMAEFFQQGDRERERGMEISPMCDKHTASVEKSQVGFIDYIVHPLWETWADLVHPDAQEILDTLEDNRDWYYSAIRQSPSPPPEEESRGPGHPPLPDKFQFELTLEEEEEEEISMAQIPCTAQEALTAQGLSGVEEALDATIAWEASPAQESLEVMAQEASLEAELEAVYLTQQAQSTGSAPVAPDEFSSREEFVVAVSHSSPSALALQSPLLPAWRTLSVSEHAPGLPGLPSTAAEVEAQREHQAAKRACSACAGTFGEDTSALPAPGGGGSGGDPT
High affinity cAMP-specific and IBMX-insensitive 3',5'-cyclic phosphodiesterase 8B, sequence (O95263 whole entry): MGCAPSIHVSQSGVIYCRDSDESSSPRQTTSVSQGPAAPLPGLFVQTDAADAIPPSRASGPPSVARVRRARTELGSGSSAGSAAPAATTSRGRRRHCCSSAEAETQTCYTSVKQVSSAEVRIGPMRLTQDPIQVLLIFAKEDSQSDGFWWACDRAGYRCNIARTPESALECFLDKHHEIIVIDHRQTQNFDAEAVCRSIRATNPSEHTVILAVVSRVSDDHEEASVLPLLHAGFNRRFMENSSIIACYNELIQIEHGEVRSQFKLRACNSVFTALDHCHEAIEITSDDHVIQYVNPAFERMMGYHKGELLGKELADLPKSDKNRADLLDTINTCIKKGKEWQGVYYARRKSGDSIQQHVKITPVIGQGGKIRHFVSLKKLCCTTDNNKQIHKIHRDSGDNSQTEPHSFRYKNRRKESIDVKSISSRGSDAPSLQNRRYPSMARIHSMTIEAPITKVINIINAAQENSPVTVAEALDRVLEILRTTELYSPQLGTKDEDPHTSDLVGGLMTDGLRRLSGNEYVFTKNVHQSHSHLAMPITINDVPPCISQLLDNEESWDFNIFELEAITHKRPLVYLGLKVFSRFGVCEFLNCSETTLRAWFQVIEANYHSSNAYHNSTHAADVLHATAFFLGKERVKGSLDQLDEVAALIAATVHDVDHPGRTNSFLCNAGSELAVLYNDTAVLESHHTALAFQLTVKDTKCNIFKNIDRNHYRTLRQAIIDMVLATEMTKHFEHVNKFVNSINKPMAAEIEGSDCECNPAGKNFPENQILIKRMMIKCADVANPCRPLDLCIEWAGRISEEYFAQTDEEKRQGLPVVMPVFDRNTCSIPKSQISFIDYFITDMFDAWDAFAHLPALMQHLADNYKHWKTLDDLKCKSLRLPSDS

**Q.** Which Papp [1] does the source give for CN1C(=O)C(C(=O)Nc2nncs2)c2cc3occc3cc21 (configuration not stated) here?
**A.** The Papp was 5 ×10⁻⁶ cm/s.

**Q.** And the Activity [2]?
**A.** The Activity was 12%.

**Q.** And the inhibition [3]?
**A.** The inhibition was 16%.

**Q.** And the inhibition [4]?
**A.** Its inhibition is 16%.

**Q.** What about the Activity [5] of the same molecule?
**A.** The Activity was 0%.

**Q.** What about the Activity [6] of the same molecule?
**A.** Its Activity is 0%.

**Q.** What about the Papp [7] of the same molecule?
**A.** Its Papp is 3 ×10⁻⁶ cm/s.

**Q.** What about the inhibition [8] of the same molecule?
**A.** Its inhibition is 7%.

**Q.** What about the Activity [9] of the same molecule?
**A.** Its Activity is 0%.

**Q.** And the inhibition [10]?
**A.** Its inhibition is 2%.

**Q.** And the pIC50 [11]?
**A.** The pIC50 was < 4.80.

**Q.** And the inhibition [12]?
**A.** Its inhibition is 13%.

**Q.** What about the inhibition [13] of the same molecule?
**A.** Its inhibition is 0%.

**Q.** And the Activity [14]?
**A.** The Activity was 0%.

**Q.** What about the inhibition [15] of the same molecule?
**A.** The inhibition was 0%.

**Q.** And the Activity [16]?
**A.** Its Activity is 0%.

**Q.** What about the Activity [17] of the same molecule?
**A.** Its Activity is 0%.

**Q.** What about the pIC50 [18] of the same molecule?
**A.** Its pIC50 is < 4.80.

**Q.** And the inhibition [19]?
**A.** Its inhibition is 0%.

**Q.** And the Activity [20]?
**A.** The Activity was 0%.

**Q.** And the Activity [21]?
**A.** The Activity was 20%.

**Q.** And the inhibition [22]?
**A.** The inhibition was 20%.

**Q.** And the Activity [23]?
**A.** Its Activity is 0%.

**Q.** What about the Activity [24] of the same molecule?
**A.** The Activity was 0%.

**Q.** And the Activity [25]?
**A.** Its Activity is 7%.

**Q.** And the Activity [26]?
**A.** The Activity was 12%.

**Q.** What about the inhibition [27] of the same molecule?
**A.** The inhibition was 8%.

**Q.** And the pIC50 [28]?
**A.** Its pIC50 is < 4.80.

**Q.** And the Activity [29]?
**A.** Its Activity is 8%.

**Q.** And the inhibition [30]?
**A.** Its inhibition is 0%.

**Q.** What about the Activity [31] of the same molecule?
**A.** Its Activity is 12%.

**Q.** What about the Activity [32] of the same molecule?
**A.** Its Activity is 5%.

**Q.** What about the Tmax [33] of the same molecule?
**A.** Its Tmax is 48 min.

**Q.** What about the pIC50 [34] of the same molecule?
**A.** The pIC50 was < 4.80.

**Q.** What about the IC50 (Phosphodiesterase 1) of the same molecule?
**A.** Its IC50 is > 16 µM.

**Q.** And the IC50 (Phosphodiesterase 3)?
**A.** The IC50 was > 16 µM.

**Q.** What about the inhibition [35] of the same molecule?
**A.** Its inhibition is 13%.

**Q.** What about the Activity [36] of the same molecule?
**A.** Its Activity is 15%.

**Q.** And the Activity [37]?
**A.** The Activity was 13%.

**Q.** What about the bioavailability [38] of the same molecule?
**A.** Its bioavailability is 41%.

**Q.** What about the inhibition [39] of the same molecule?
**A.** The inhibition was 0%.

**Q.** What about the Cmax [40] of the same molecule?
**A.** Its Cmax is 8300 ng/mL.

Reference: ChEMBL document CHEMBL1147762, “A new chemical tool for exploring the physiological function of the PDE2 isozyme” (Bioorg Med Chem Lett, 2006)
